# How the values were obtained:
# Rattus norvegicus [1] = experiment: Antihypertensive activity in spontaneously hypertensive rats was measured as average blood pressure at 50 mg/kg, po after 4 hours of postdose-2; format: functional
# In short: (§1)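 Spontaneously hypertensive rats dosed orally twice. Average blood pressure (mmHg) recorded before dosing and at 4 h and 24 h after the first dose and after the second dose. Postdose values checked for significant lowering against predose.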
# Rattus norvegicus [2] = experiment: Antihypertensive activity in spontaneously hypertensive rats was measured as average blood pressure at 50 mg/kg, p.o. before predose; format: functional; conditions: route oral; in short: as §1
# Rattus norvegicus [3] = experiment: Antihypertensive activity in spontaneously hypertensive rats was measured as average blood pressure at 50 mg/kg, p.o. after 24 hours of postdose-2; format: functional; conditions: route oral; in short: as §1
# Rattus norvegicus [4] = experiment: Antihypertensive activity in spontaneously hypertensive rats was measured as average blood pressure at 50 mg/kg, p.o. after 4 hours of postdose-1; format: functional; conditions: route oral; in short: as §1
# Rattus norvegicus [5] = experiment: Antihypertensive activity in spontaneously hypertensive rats was measured as average blood pressure at 50 mg/kg, p.o. after 24 hours of postdose-1; format: functional; conditions: route oral; in short: as §1
# Rattus norvegicus [6] = experiment: Antihypertensive activity in spontaneously hypertensive rats was measured as average blood pressure at 30 mg/kg, p.o. after 24 hours of postdose-1; format: functional; conditions: route oral
# In short: (§2)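 SHR model with two successive doses, designated dose 1 and dose 2. Group-average blood pressure in mmHg was recorded before dosing and at 4 h and 24 h after each dose. The route is oral unless marked intra-arterial or subcutaneous. A table footnote marks doses that gave no significant lowering at 4 or 24 h postdose.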
# Rattus norvegicus [7] = experiment: Antihypertensive activity in spontaneously hypertensive rats was measured as average blood pressure at 30 mg/kg, po after 24 hours of postdose-2; format: functional; in short: as §2
# Rattus norvegicus [8] = experiment: Antihypertensive activity in spontaneously hypertensive rats was measured as average blood pressure at 30 mg/kg, p.o. after 4 hours of postdose-1; format: functional; conditions: route oral; in short: as §2
# Rattus norvegicus [9] = experiment: Antihypertensive activity in spontaneously hypertensive rats was measured as average blood pressure at 30 mg/kg, p.o. after 4 hours of postdose-2; format: functional; conditions: route oral; in short: as §2
# Rattus norvegicus [10] = experiment: Antihypertensive activity in spontaneously hypertensive rats was measured as average blood pressure at 30 mg/kg, po before predose; format: functional; in short: as §2
# Rattus norvegicus [11] = experiment: Antihypertensive activity in spontaneously hypertensive rats was measured as average blood pressure at 15 mg/kg, ia after 24 hours of postdose-1; format: functional; conditions: route intra-arterial; in short: as §2
# Rattus norvegicus [12] = experiment: Antihypertensive activity in spontaneously hypertensive rats was measured as average blood pressure at 15 mg/kg, ia after 4 hours of postdose-1; format: functional; conditions: route intra-arterial; in short: as §2
# Rattus norvegicus [13] = experiment: Antihypertensive activity in spontaneously hypertensive rats was measured as average blood pressure at 15 mg/kg, sc after 24 hours of postdose-1; format: functional; conditions: route subcutaneous; in short: as §2
# Rattus norvegicus [14] = experiment: Antihypertensive activity in spontaneously hypertensive rats was measured as average blood pressure at 15 mg/kg, sc after 24 hours of postdose-2; format: functional; conditions: route subcutaneous; in short: as §2
# Rattus norvegicus [15] = experiment: Antihypertensive activity in spontaneously hypertensive rats was measured as average blood pressure at 15 mg/kg, sc after 4 hours of postdose-1; format: functional; conditions: route subcutaneous; in short: as §2
# Rattus norvegicus [16] = experiment: Antihypertensive activity in spontaneously hypertensive rats was measured as average blood pressure at 15 mg/kg, sc after 4 hours of postdose-2; format: functional; conditions: route subcutaneous; in short: as §2
# Rattus norvegicus [17] = experiment: Antihypertensive activity in spontaneously hypertensive rats was measured as average blood pressure at 15 mg/kg, sc before predose subcutaneous; format: functional; in short: as §2
# Rattus norvegicus [18] = experiment: Antihypertensive activity in spontaneously hypertensive rats was measured as average blood pressure at 15 mg/kg, ia after 4 hours of postdose-2; format: functional; conditions: route intra-arterial; in short: as §2
# Rattus norvegicus [19] = experiment: Antihypertensive activity in spontaneously hypertensive rats was measured as average blood pressure at 15 mg/kg, ia before predose intra arterial.; format: functional, Artery; in short: as §2
# Rattus norvegicus [20] = experiment: Antihypertensive activity in spontaneously hypertensive rats was measured as average blood pressure at 100 mg/kg, p.o. after 24 hours of postdose-1; format: functional; conditions: route oral; in short: as §2
# Rattus norvegicus [21] = experiment: Antihypertensive activity in spontaneously hypertensive rats was measured as average blood pressure at 100 mg/kg, p.o. after 24 hours of postdose-2; format: functional; conditions: route oral; in short: as §2
# Rattus norvegicus [22] = experiment: Antihypertensive activity in spontaneously hypertensive rats was measured as average blood pressure at 100 mg/kg, p.o. after 4 hours of postdose-1; format: functional; conditions: route oral; in short: as §2
# Rattus norvegicus [23] = experiment: Antihypertensive activity in spontaneously hypertensive rats was measured as average blood pressure at 100 mg/kg, p.o. after 4 hours of postdose-2; format: functional; conditions: route oral; in short: as §2
# Rattus norvegicus [24] = experiment: Antihypertensive activity in spontaneously hypertensive rats was measured as average blood pressure at 100 mg/kg, p.o. before predose; format: functional; conditions: route oral; in short: as §2
# Rattus norvegicus [25] = experiment: Antihypertensive activity in spontaneously hypertensive rats was measured as average blood pressure at 15 mg/kg, po after 24 hours of postdose-1; No significant lowering of blood pressure; format: functional, organism-based; parameters: dose 15 mg/kg; in short: as §2
# Rattus norvegicus [26] = experiment: Antihypertensive activity in spontaneously hypertensive rats was measured as average blood pressure at 15 mg/kg, p.o. after 4 hours of postdose-1; No significant lowering of blood pressure; format: functional, organism-based; parameters: dose 15 mg/kg; in short: as §2
# Rattus norvegicus [27] = experiment: Antihypertensive activity in spontaneously hypertensive rats was measured as average blood pressure at 17 mg/kg, p.o. after 24 hours of postdose-1; format: functional; conditions: route oral; in short: as §2
# Rattus norvegicus [28] = experiment: Antihypertensive activity in spontaneously hypertensive rats was measured as average blood pressure at 17 mg/kg, p.o. before predose; format: functional; conditions: route oral; in short: as §2
# Rattus norvegicus [29] = experiment: Antihypertensive activity in spontaneously hypertensive rats was measured as average blood pressure at 17 mg/kg, p.o. after 4 hours of postdose-2; format: functional; conditions: route oral; in short: as §2
# Rattus norvegicus [30] = experiment: Antihypertensive activity in spontaneously hypertensive rats was measured as average blood pressure at 17 mg/kg, p.o. after 24 hours of postdose-2; format: functional; conditions: route oral; in short: as §2
# Rattus norvegicus [31] = experiment: Antihypertensive activity in spontaneously hypertensive rats was measured as average blood pressure at 17 mg/kg, p.o. after 4 hours of postdose-1; format: functional; conditions: route oral; in short: as §2
# Rattus norvegicus [32] = experiment: Antihypertensive activity in spontaneously hypertensive rats was measured as average blood pressure at 14 mg/kg, p.o. after 24 hours of postdose-1; No significant lowering of blood pressure; format: functional, organism-based; parameters: dose 14 mg/kg; in short: as §2
# Rattus norvegicus [33] = experiment: Antihypertensive activity in spontaneously hypertensive rats was measured as average blood pressure at 14 mg/kg, p.o. after 4 hours of postdose-1; No significant lowering of blood pressure; format: functional, organism-based; parameters: dose 14 mg/kg; in short: as §2
# Rattus norvegicus [34] = experiment: Antihypertensive activity in spontaneously hypertensive rats was measured as average blood pressure at 100 mg/kg, p.o. after 24 hours of postdose-1; No significant lowering of blood pressure; format: functional, organism-based; parameters: dose 100 mg/kg; in short: as §2
# Rattus norvegicus [35] = experiment: Antihypertensive activity in spontaneously hypertensive rats was measured as average blood pressure at 100 mg/kg, po after 4 hours of postdose-1; No significant lowering of blood pressure; format: functional, organism-based; parameters: dose 100 mg/kg; in short: as §2
smiles,measurement,setting,value
N=C(N)NCCN1CCCCCCC1 [GUANETHIDINE],BP,Rattus norvegicus [1],138 mmHg
same,BP,Rattus norvegicus [2],187 mmHg
same,BP,Rattus norvegicus [3],186 mmHg
same,BP,Rattus norvegicus [4],154 mmHg
same,BP,Rattus norvegicus [5],166 mmHg
CCC(=O)OCCn1nc(-c2ccc(Cl)cc2)c(-c2ccc(Cl)cc2)c(C(C)=O)c1=O,BP,Rattus norvegicus [6],136 mmHg
same,BP,Rattus norvegicus [7],168 mmHg
same,BP,Rattus norvegicus [8],133 mmHg
same,BP,Rattus norvegicus [9],129 mmHg
same,BP,Rattus norvegicus [10],181 mmHg
CC(=O)c1c(-c2ccc(Cl)cc2)c(-c2ccc(Cl)cc2)nn(CCOC(=O)c2ccccc2)c1=O,BP,Rattus norvegicus [6],139 mmHg
same,BP,Rattus norvegicus [7],130 mmHg
same,BP,Rattus norvegicus [8],116 mmHg
same,BP,Rattus norvegicus [9],136 mmHg
same,BP,Rattus norvegicus [10],173 mmHg
CC(=O)c1c(-c2ccc(Cl)cc2)c(-c2ccc(Cl)cc2)nn(CCOC(=O)Cc2ccccc2)c1=O,BP,Rattus norvegicus [6],154 mmHg
same,BP,Rattus norvegicus [7],127 mmHg
same,BP,Rattus norvegicus [8],165 mmHg
same,BP,Rattus norvegicus [9],146 mmHg
same,BP,Rattus norvegicus [10],174 mmHg
CC(=O)c1c(-c2ccc(Cl)cc2)c(-c2ccc(Cl)cc2)nn(CCOC(=O)C(N)CCCCN)c1=O.Cl.Cl (stereo not drawn),BP,Rattus norvegicus [11],159 mmHg
same,BP,Rattus norvegicus [12],183 mmHg
same,BP,Rattus norvegicus [13],171 mmHg
same,BP,Rattus norvegicus [14],185 mmHg
same,BP,Rattus norvegicus [15],169 mmHg
same,BP,Rattus norvegicus [16],166 mmHg
same,BP,Rattus norvegicus [17],181 mmHg
same,BP,Rattus norvegicus [18],171 mmHg
same,BP,Rattus norvegicus [19],199 mmHg
CC(=O)c1c(-c2ccc(Cl)cc2)c(-c2ccc(Cl)cc2)nn(CCO)c1=O,BP,Rattus norvegicus [20],185 mmHg
same,BP,Rattus norvegicus [21],193 mmHg
same,BP,Rattus norvegicus [6],192 mmHg
same,BP,Rattus norvegicus [7],206 mmHg
same,BP,Rattus norvegicus [8],200 mmHg
same,BP,Rattus norvegicus [9],164 mmHg
same,BP,Rattus norvegicus [10],213 mmHg
same,BP,Rattus norvegicus [22],173 mmHg
same,BP,Rattus norvegicus [23],174 mmHg
same,BP,Rattus norvegicus [24],218 mmHg
CC(=O)c1c(-c2ccc(Cl)cc2)c(-c2ccc(Cl)cc2)nn(CCOC(=O)C(N)Cc2ccccc2)c1=O (stereo not drawn),BP,Rattus norvegicus [25],Not significant
same,BP,Rattus norvegicus [26],Not significant
Br.Br.CC(=O)c1c(-c2ccc(Cl)cc2)c(-c2ccc(Cl)cc2)nn(CCOC(=O)C(N)CCCCN)c1=O (stereo not drawn),BP,Rattus norvegicus [2],231 mmHg
same,BP,Rattus norvegicus [4],179 mmHg
same,BP,Rattus norvegicus [27],162 mmHg
same,BP,Rattus norvegicus [28],189 mmHg
same,BP,Rattus norvegicus [5],173 mmHg
same,BP,Rattus norvegicus [29],143 mmHg
same,BP,Rattus norvegicus [30],175 mmHg
same,BP,Rattus norvegicus [31],165 mmHg
CC(=O)c1c(-c2ccc(Cl)cc2)c(-c2ccc(Cl)cc2)nn(CCOC(=O)C(N)C(C)C)c1=O (stereo not drawn),BP,Rattus norvegicus [32],Not significant
same,BP,Rattus norvegicus [33],Not significant
CC(=O)c1c(-c2ccc(Cl)cc2)c(-c2ccc(Cl)cc2)nn(CCOC(=O)C(Cc2ccccc2)NC(=O)OCc2ccccc2)c1=O (stereo not drawn),BP,Rattus norvegicus [34],Not significant
same,BP,Rattus norvegicus [35],Not significant

# — ChEMBL document CHEMBL1121378, “Lipophilic and hydrophilic esters of 4-acetyl-2-(2-hydroxyethyl)-5,6-bis(4-chlorophenyl)-2H-pyridazin-3-one as antihypertensive agents” (1980)
